“Also recorded” adds a separate entry of the source.
What was measured:
C57BL/6 adult mice [1] = assay: AAI-induced acute renal injury model in adult mice; format: in vivo
Outline: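 Male C57BL/6 mice aged 8 weeks received AAI 5 mg/kg i.p. for three consecutive days, with NaHCO₃ as the vehicle control. SFII 30 or 60 mg/kg was given by oral gavage 12 h before AAI and at each injection. Mice were killed 3 days after the first AAI dose. Blood creatinine was measured. Kidney sections were stained with Sirius red (37 °C, 30 min), and the stained fibrotic area was calculated.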

C57BL/6 adult mice [2] = assay: AAI-induced renal fibrosis model in adult mice; format: in vivo
Outline: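 Renal fibrosis model in 8-week-old male C57BL/6 mice. A single AAI injection (10 mg/kg i.p.) was given; controls received NaHCO₃. SFII (30 or 60 mg/kg) was gavaged 12 h before AAI and then daily for 3 days; AAI-only mice received olive oil by the same schedule. Animals were killed 14 days after AAI, with body weight monitored.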

L02 [3] = assay: Cell proliferation assay; format: cell-based, human
Outline: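 CCK-8 proliferation in L02 cells (DMEM, 10% FBS, 37 °C, 5% CO₂). Cells were plated overnight in 96-well plates, then given AAI (dissolved in 1% NaHCO₃) and/or SFII (dissolved in DMSO). At 0, 24 and 48 h, medium was swapped for CCK-8 reagent, incubated 2 h at 37 °C, and absorbance was read at 450 nm.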

HK-2 [4] = format: cell-based, human
[5] = tested on: liver of adult and infant mice; assay: DNA damage in liver of adult and infant mice; format: in vivo; settings: AAI 20 mg/kg, 24 h
Outline: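 Adult mice and 14-day-old infant mice were injected with PBS (negative control), diethylnitrosamine (positive control) or AAI 20 mg/kg, and killed after 24 h. Liver protein was extracted in lysis buffer and quantified by BCA. Proteins were separated by SDS-PAGE, transferred to nitrocellulose and imaged on an infrared scanner for DNA-damage markers.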

HK-2 [6] = assay: Cell proliferation assay; format: cell-based, human
Outline: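 HK-2 cells were kept in DMEM/F12 with 10% FBS and 1% antibiotic-antimycotic at 37 °C, 5% CO₂. They were seeded in 96-well plates overnight, then treated with AAI (in 1% NaHCO₃) and SFII (in DMSO) for 48 h. Medium was replaced with CCK-8 reagent for 2 h at 37 °C, and absorbance was read at 450 nm.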

L02 [7] = format: cell-based, human
infant mice [8] = assay: Infant mice acute injury model; format: in vivo
Outline: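 Male infant mice on postnatal day 14 were injected with NaHCO₃ or AAI. SFII 10 mg/kg was given 12 h before AAI; control groups were pretreated with olive oil 12 h before injection. Mice were killed 24 h after AAI. Liver and kidney were analysed by Western blot. For TUNEL, sections were quenched with 0.3% H₂O₂ (30 min, room temperature), incubated with TUNEL mix for 2 h at 37 °C in the dark, then streptavidin-HRP for 30 min at 37 °C. Apoptotic cell percentage was calculated.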

NQO1 [9] = target: T1, NQO1 (Homo sapiens, UniProt P15559); assay: NQO1 enzyme activity test; format: biochemical
Blood coagulation assay = format: in vivo; settings: C57BL/6 adult mice, 6 mg/kg orally, 24 h
Outline: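 Adult C57BL/6 mice (4 per group) received test compound orally at 6 mg/kg and were killed 24 h later. Blood was analysed for activated partial thromboplastin time, prothrombin time and thrombin time.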

L02 [10] = assay: ALT and AST in culture medium of L02; format: cell-based, human; settings: AAI (20 or 50 μM) with SFII (5 or 10 μM), 24 h, vs AAI alone
Outline: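 L02 cells were grown in DMEM with 10% FBS and 1% antibiotic-antimycotic at 37 °C, 5% CO₂. Cells were exposed to AAI (20 or 50 μM) with or without SFII (5 or 10 μM) for 24 h. Culture medium was then collected, and ALT and AST were measured with clinical aminotransferase test kits.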

NQO1 [11] = target: T1, NQO1; assay: NQO1 activity assay in L02 cells; format: cell-based; settings: 8 h
Outline: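 An NQO1-knockdown L02 line was made by infecting cells at 50% density with concentrated shNQO1 or shNC lentivirus plus polybrene for 10 h, then selecting with puromycin (2 μg/mL) for 48 h. Knockdown was verified by qRT-PCR and Western blot. NQO1 activity was measured with a commercial kit, reading absorbance at 440 nm.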

NQO1 [12] = target: NQO1 (Mus musculus, UniProt Q64669); assay: NQO1 activity in kidney and liver tissues of mice; format: in vivo; settings: adult mice, SFII 30, 60 mg/kg orally, 2.5 h
Outline: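 NQO1 activity in mouse kidney and liver samples was measured with a commercial NQO1 activity assay kit. Sample and reaction buffer were mixed in 96-well plates, and absorbance was read at 440 nm.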

L02 [13] = assay: qRT-PCR of apoptotic-related genes in L02; format: cell-based, human; settings: AAI (20 or 50 μM) with SFII, 24 h
NQO1 [14] = target: T1, NQO1; assay: NQO1 activity assay in HK-2 cells; format: cell-based; settings: HK-2, 5 μM, 8 h, vs control group
Outline: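 HK-2 cells (DMEM/F12, 10% FBS, 37 °C, 5% CO₂) were treated with test compound at 5 μM for 8 h before protein extraction. NQO1 activity was measured with a commercial NQO1 activity kit, reading absorbance at 440 nm on a microplate reader.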

HK-2 [15] = assay: qRT-PCR of apoptosis-related genes in HK-2; format: cell-based, human; settings: AAI with SFII, 24 h
Outline: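 HK-2 cells (DMEM/F12, 10% FBS, 1% antibiotic-antimycotic, 37 °C, 5% CO₂) were treated with AAI, SFII, or both for 24 h. Expression of apoptosis-related genes was then measured by qRT-PCR.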

infant mice [16] = assay: AAI-induced liver cancer model in infant mice; format: in vivo
NQO1 [17] = target: T1, NQO1; assay: Comprehensive 2D NQO1 biochromatography retention; format: binding; settings: 2D NQO1 column/C18 column/TOFMS
NQO1 [18] = target: T1, NQO1; assay: Surface plasmon resonance; format: binding
HK-2 [19] = assay: Flow cytometry analysis of apoptosis in HK-2; format: cell-based, human; settings: AAI with SFII (10 or 20 μM), 24 h
L02 [20] = assay: Flow cytometry analysis of apoptosis in L02; format: cell-based, human
Outline: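 L02 cells were plated in 6-well plates overnight, then treated with AAI (20 or 50 μM) with or without SFII (5 or 10 μM) for 24 h. Cells were trypsinised, spun at 1000 rpm for 3 min, washed in PBS, and stained with Annexin V-FITC or -APC plus PI for 20 min at room temperature in the dark. Flow cytometry counted Annexin V⁺/PI⁺ and Annexin V⁺/PI⁻ cells as apoptotic.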

[21] = adult mice renal fibrosis model

T1 sequence (P15559 whole entry): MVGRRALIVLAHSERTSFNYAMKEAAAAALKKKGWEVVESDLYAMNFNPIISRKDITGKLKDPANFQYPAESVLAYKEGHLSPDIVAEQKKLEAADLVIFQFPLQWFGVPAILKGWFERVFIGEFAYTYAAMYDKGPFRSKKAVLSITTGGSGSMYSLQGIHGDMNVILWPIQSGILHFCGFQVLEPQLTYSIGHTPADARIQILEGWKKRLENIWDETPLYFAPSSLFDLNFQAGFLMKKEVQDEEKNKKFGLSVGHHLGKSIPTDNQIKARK
NQO1 (Mus musculus, UniProt Q64669), sequence (Q64669 2-274 limits assumed): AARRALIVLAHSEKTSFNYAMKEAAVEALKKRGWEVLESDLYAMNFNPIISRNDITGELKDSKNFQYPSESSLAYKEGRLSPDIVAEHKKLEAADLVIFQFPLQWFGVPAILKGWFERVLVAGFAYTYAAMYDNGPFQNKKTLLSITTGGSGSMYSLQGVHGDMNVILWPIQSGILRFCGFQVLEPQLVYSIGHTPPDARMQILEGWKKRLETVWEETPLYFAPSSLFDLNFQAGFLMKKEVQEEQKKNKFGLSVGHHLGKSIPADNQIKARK

With `COc1cccc2c1cc([N+](=O)[O-])c1c(C(=O)O)cc3c(c12)OCO3` [AAI, Aristolochic acid I, reference compound] the “elevation of blood CRE, fold change” value (C57BL/6 adult mice [1]; adult mice, AAI 5 mg/kg i.p. for 3 days, AAI alone) was “over 1.5”, the “body weight, AAI” value (C57BL/6 adult mice [2]; [21]) was “intensive weight loss” and the “anti-proliferative effect in L02” value (L02 [3]; AAI 0, 5, 10, 20, 50, or 100 μM, 48 h) was “gradually intensified”. The “expression of γ-H2AX in HK-2” value (HK-2 [4]; AAI dose gradient, particularly at 100 μM) was “increase”, the “DNA damage in the liver of adult mice” value [5] was “scarcely caused DNA damage” and the “γ-H2AX in the liver of infant mice” value ([5]; age 14 days) was “upregulation of γ-H2AX”. The “AAI-induced proliferation inhibition in HK-2” value (HK-2 [6]; different doses of AAI, compared with L02) was “better tolerance” and the “γ-H2AX expression (DNA damage) in L02” value (L02 [7]; AAI 20 μM) was “considerable increase”.

For `COc1cccc(O)c1-c1cc(=O)c2c(O)c(OC)c(OC)c(OC)c2o1` [SFII, skullcapflavone II], the “expression of DNA damage and apoptosis-related proteins in liver and kidney” value (infant mice [8]; SFII 10 mg/kg 12 h before AAI 20 mg/kg, 24 h) was “significantly decreased”, the “cell apoptosis and interstitial fibrosis in kidney” value (infant mice [8]; SFII 10 mg/kg pre-treated + AAI 20 mg/kg) was “reduced cell apoptosis as well as interstitial fibrosis” and the “proportion of apoptotic cells in the liver” value (infant mice [8]; SFII 10 mg/kg pre-treated, vs AAI alone) was “decreased”. For the same compound, the IC50 (NQO1 [9]) was 2870 nM, the “expressions of γ-H2AX, P53, cleaved-caspase-3, and cleaved-PARP-1 protein in kidney” value (C57BL/6 adult mice [1]; SFII 30 or 60 mg/kg oral + AAI 5 mg/kg) was “downregulated” and the “blood CRE” value (C57BL/6 adult mice [1]; SFII 30 or 60 mg/kg oral + AAI 5 mg/kg, 3 days, vs AAI alone) was “significantly declined”. The “fibrosis area of kidney (Sirius red staining)” value (C57BL/6 adult mice [1]; SFII 30 or 60 mg/kg oral + AAI 5 mg/kg, vs AAI alone, dose-dependent) was “significantly limited”, the “activated partial thromboplastin time (APTT)” value (Blood coagulation assay; 6 mg/kg) was “not significantly altered; also recorded: barely prolonged” and the “prothrombin time (PT)” value (Blood coagulation assay; 6 mg/kg) was “not significantly altered; also recorded: barely prolonged”. For the same compound, the “thrombin time (TT)” value (Blood coagulation assay; 6 mg/kg) was “not significantly altered; also recorded: barely prolonged”, the “renal histology (H&E and Sirius red staining)” value (C57BL/6 adult mice [2]; SFII 30 or 60 mg/kg gavage + single AAI 10 mg/kg i.p., day 14) was “effectively relieved renal tubular atrophy and interstitial fibrosis” and the “body weight, mice pretreated with SFII” value (C57BL/6 adult mice [2]; [21]) was “no significant change”. The “ALT level in culture supernatant of L02” value (L02 [10]) was “decreased”, the “AST level in culture supernatant of L02” value (L02 [10]) was “decreased” and the “inhibitory capability to NQO1 activity in L02” value (NQO1 [11]; L02, 5 μM) was “significantly higher than oroxylin A”. For the same compound, the “NQO1 activity of shNQO1-L02” value (NQO1 [11]; NQO1 knockdown L02, SFII 5 μM) was “further reduced”, the “NQO1 enzyme activity in kidney and liver in vivo” value (NQO1 [12]) was “good inhibitory effect” and the “mRNA levels of BAX, NOXA, PUMA, and BAK in L02” value (L02 [13]) was “significantly downregulate”. The “inhibitory effect of AAI on cell proliferation in L02” value (L02 [3]; AAI 20 μM + SFII 5 or 10 μM, 48 h, vs AAI alone) was “significantly relieved”, the “cell proliferation of L02, SFII alone” value (L02 [3]; SFII alone) was “barely affected” and the “inhibition of NQO1 activity in HK-2” value (NQO1 [14]) was “more efficient NQO1 inhibitory effect”. For the same compound, the “expression of apoptosis-related genes BAX, NOXA, PUMA, and BAK in HK-2” value (HK-2 [15]) was “downregulated”, the “expression of γ-H2AX and downstream pro-apoptotic signaling in HK-2” value (HK-2 [4]; AAI with SFII, 24 h) was “significantly decrease” and the “AAI-induced inhibition of cell proliferation in HK-2” value (HK-2 [6]; AAI 100 μM with SFII, 48 h) was “partially alleviated”. For the same compound, the “number of tumors per liver” value (infant mice [16]; SFII 10, 30 or 60 mg/kg gavage 12 h before AAI 20 mg/kg, 16 weeks, dose-independently) was “significant decrease”, the kidney fibrosis (infant mice [16]; SFII pretreated, 16 weeks after AAI administration) was “notably relieved” and the “retention on NQO1 biochromatography” value (NQO1 [17]) was “retention behaviors”. For the same compound, the Kd (NQO1 [18]) was 4200 nM, the “percentage of apoptotic cells in HK-2” value (HK-2 [19]) was “reduced the percentage of apoptotic cells in HK-2 in a dose-dependent manner” and the “percentage of apoptotic cells in L02” value (L02 [20]; AAI (20 μM, 50 μM) with SFII (5 or 10 μM), 24 h, vs AAI alone) was “significantly decreased”. The “apoptosis of L02, SFII alone” value (L02 [20]; SFII treatment alone) was “did not affect” and the “expression of P53, cleaved caspase-3, cleaved-PARP-1 and γ-H2AX in L02” value (L02 [7]; AAI (20 or 50 μM) with SFII, 24 h) was “efficaciously decrease”.

With `C[C@@H]1C[C@H]2[C@@H]3CCC4=CC(=O)C=C[C@]4(C)[C@@]3(F)[C@@H](O)C[C@]2(C)[C@@]1(O)C(=O)CO` [dexamethasone, reference compound] the “retention on NQO1 biochromatography” value (NQO1 [17]) was “no retention”.

In the case of `O=c1oc2ccccc2c(O)c1Cc1c(O)c2ccccc2oc1=O` [dicoumarol, reference compound], the “activated partial thromboplastin time (APTT)” value (Blood coagulation assay) is reported as “significantly elevate”, the “prothrombin time (PT)” value (Blood coagulation assay) is reported as “significantly elevate” and the “thrombin time (TT)” value (Blood coagulation assay) is reported as “significantly elevate”.

For `COc1c(O)cc2oc(-c3ccccc3)cc(=O)c2c1O` [oroxylin A], the IC50 (NQO1 [9]) was 930 nM, the “activated partial thromboplastin time (APTT)” value (Blood coagulation assay) was “not significantly altered” and the “prothrombin time (PT)” value (Blood coagulation assay) was “not significantly altered”. For the same compound, the “thrombin time (TT)” value (Blood coagulation assay) was “not significantly altered”, the “inhibition of NQO1 activity in HK-2” value (NQO1 [14]) was “did not notably inhibit” and the “retention on NQO1 biochromatography” value (NQO1 [17]) was “retention behaviors”. For the same compound, the Kd (NQO1 [18]) was 873 nM.

For `COc1cc(O)c2c(=O)cc(-c3ccccc3)oc2c1` [tectochrysin], the “retention on NQO1 biochromatography” value (NQO1 [17]) was “retention behaviors”.

For `COc1c(O)cc(O)c2c(=O)cc(-c3ccccc3)oc12` [wogonin], the IC50 (NQO1 [9]) was 10100 nM and the “retention on NQO1 biochromatography” value (NQO1 [17]) was “retention behaviors”.
